Screening results deposited in PubChem by several laboratories.
This is a sample that favours compounds with a hit; in the whole collection about 2.3% have one here.
PAFAH1B2 inh – PAFAH1B2 enzyme inhibitors, primary screen, biochemical, fluorescence polarization, human | Platelet-activating factor acetylhydrolase IB subunit alpha2 (Homo sapiens), P68402 | recombinant PAFAH1B2, FP-rhodamine activity probe | inhibition, % at 3.39 µM | 340,000 compounds, 1.2% hits;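 active means inhibition above the mean of all tested compounds plus 3 SD, cut at about 24% in these data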;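 further: 0% = enzyme with DMSO and 100% = wells lacking PAFAH1B2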
Target sequence (P68402 whole entry, looked up): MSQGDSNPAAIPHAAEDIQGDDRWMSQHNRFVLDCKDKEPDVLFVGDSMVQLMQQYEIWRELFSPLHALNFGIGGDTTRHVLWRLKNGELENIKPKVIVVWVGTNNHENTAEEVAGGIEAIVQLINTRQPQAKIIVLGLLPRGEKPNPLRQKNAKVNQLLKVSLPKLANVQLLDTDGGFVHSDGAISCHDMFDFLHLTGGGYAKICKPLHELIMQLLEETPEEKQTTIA
PAFAH1B3 FP inh – PAFAH1B3 enzyme inhibitors, primary screen, biochemical, fluorescence polarization, human | Platelet-activating factor acetylhydrolase IB subunit alpha1 (Homo sapiens), Q15102 | 340,000 compounds, 0.28% hits | AID 492972, 2010 | inhibition, % at 3.39 µM | recombinant PAFAH1B3, FP-rhodamine probe;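 active means inhibition above the screen-wide average of all tested compounds plus 3 SD, cut at about 25% in these data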;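 further: 0% = enzyme with DMSO only and 100% = wells lacking PAFAH1B3 protein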
Target sequence (Q15102 whole entry, looked up): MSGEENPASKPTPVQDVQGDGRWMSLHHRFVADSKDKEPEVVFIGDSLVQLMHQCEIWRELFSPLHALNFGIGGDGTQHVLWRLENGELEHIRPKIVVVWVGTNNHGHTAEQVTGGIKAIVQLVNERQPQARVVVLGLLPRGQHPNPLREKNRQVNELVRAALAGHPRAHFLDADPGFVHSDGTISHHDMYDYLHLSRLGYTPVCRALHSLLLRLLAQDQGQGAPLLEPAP
PAFAH2 inh – PAFAH2 enzyme inhibitors, primary screen, biochemical, fluorescence polarization, human; Platelet-activating factor acetylhydrolase 2, cytoplasmic (Homo sapiens), Q99487; recombinant PAFAH2, FP-rhodamine activity probe; inhibition, % at 3.39 µM; 340,000 compounds, 0.99% hits; AID 492956, 2010;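 active means inhibition above the mean over all tested compounds plus 3 SD, cut at about 30% in these data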;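 further: inhibitors block probe labeling of enzyme so polarization drops; 0% = enzyme with DMSO and 100% = wells lacking PAFAH2 protein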
TDP2 absorb – human TDP2 enzyme inhibitors, primary screen, biochemical, epi absorbance, recombinant enzyme; T5PNP hydrolysis, p-nitrophenol absorbance 415 nm; inhibition, % at 12.8 µM; 370,000 compounds, 0.34% hits; AID 720702, 2013;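 active means inhibition above the mean of all tested compounds plus 3 SD, set per campaign, cut at about 25% in these data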;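 further: 0% = DMSO with enzyme and 100% = buffer with substrate but no TDP2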
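Assay system: recombinant human TDP2 / Reagent: T5PNP substrate at 5 mM, a TopII-DNA adduct mimic / Measured by: epi absorbance from released p-nitrophenol / Evaluation: % inhibition relative to enzyme-containing and enzyme-free wells / Control set: enzyme-free and DMSO wells / Replicates: each compound tested once, singlicate / Schedule: enzyme reaction with compound for 2 h at 37 °C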
Apaf-1 inh – inhibitors of human Apaf-1 apoptosome, primary screen, biochemical, DEVD-Rh110 fluorescence, uHTS. Apoptotic protease-activating factor 1 (Homo sapiens), O14727. reconstituted apoptosome caspase-3 activity. inhibition, % at 20 µM. 330,000 compounds, 0.71% hits; active means inhibition of at least 40% at 20 µM;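 further: plate controls were DMSO wells for no effect and DEVD-CHO caspase inhibitor wells for full effect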
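Material: cell-free apoptosome with Apaf-1, procaspase-3 and caspase-9; Buffer or medium: Hepes pH 7.5 with detergent and BSA; Reagent: cytochrome c trigger plus (Z-DEVD)2-Rh110 caspase-3 substrate; Times: compound with Apaf-1, dATP, procaspase-3 30 min, then 50 min reaction, room temperature; Technique: Rh110 fluorescence intensity.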
An asterisk follows results filed as active; · = no result given.

SMILES | PAFAH1B2 inh | PAFAH1B3 FP inh | PAFAH2 inh | TDP2 absorb | Apaf-1 inh
Nc1c(/C=C2/C=CC(=O)C(O)=C2)c(=O)nc2sc(CC(=O)N3CCOCC3)nn12 | 26* | 15 | 19 | -9 | ·
Clc1ccc(N2CCN(/N=C/c3ccncc3)CC2)cc1 | 27* | 1 | 4 | 11 | -5
CC1Oc2cc3oc4c(O)c(O)ccc4c(=O)c3c(O)c2C1(C)C (stereo not drawn) | 11 | 8 | 32* | · | -10
Cc1ccc(CNC(=O)OC(C)(C)C)c(/C=C/S(=O)(=O)NCCc2ccccc2)c1 | · | · | · | -10 | ·
COc1cccc(NC(=O)COC(=O)CC2CC3CCC2C3)c1 (stereo not drawn) | 8 | 1 | 78* | 2 | -2
CCCCc1cc(=O)oc2cc(C)cc(OCC(=O)NCc3ccncc3)c12 | -3 | 8 | -1 | 8 | 20
O=C(COC(=O)c1c[nH]c2ccccc12)NC1CCCCC1 | 6 | 9 | 83* | 8 | 3
Fc1ccccc1/C=N/Nc1ncnc2ccccc12 | 2 | 7 | -3 | -11 | -2
Cc1noc(C)c1S(=O)(=O)N(C)C[C@@H]1OCc2cnnn2CCCC(=O)N([C@@H](C)CO)C[C@@H]1C | · | · | · | 5 | ·
O=C(NNc1cc(Br)c(O)c(Br)c1)c1ccccc1 | 9 | -1 | 52* | 9 | -10
CC(=O)NC(Cc1ccc2c(c1)OCO2)C(=O)N1CCCC1 (stereo not drawn) | · | · | · | -6 | ·
O=c1[nH]c(/C=C\c2cccc(Cl)c2)nc(O)c1[N+](=O)[O-] | 33* | 12 | 5 | 3 | 33
COc1cc(Cl)cc(C(c2c(C(=O)O)[nH]c3ccccc23)c2c(C(=O)O)[nH]c3ccccc23)c1O | 83* | 15 | 8 | 13 | ·
C=CCN1C(=O)[C@@H](CC(=O)NCc2cccc3ccccc23)[C@]2(C(=O)OCC)CCCCC/C=C/12 | · | · | · | -8 | ·
CSCCC(NC(=O)c1ccco1)C(=O)NCCc1ccc(Cl)cc1 (stereo not drawn) | 28* | 10 | 2 | 4 | 3
COc1ccc2[nH]c(C(=O)NCCN3CCOCC3)cc2c1 | 36* | 6 | 5 | 3 | -9
Cc1cc(N/N=C/c2ccccc2)nc(NCc2ccccc2)n1 | -12 | 12 | 3 | -18 | 14
Cc1ccc(SCC(=O)OCC(=O)NCc2cccs2)cc1 | 28* | 5 | 3 | 8 | 8
CCc1ccc2c(c1)C(C)=CC(C)(C)N2 | -3 | 1 | 0 | 0 | 1
O=C(Nc1nc2ncccn2c1-c1ccc(C(F)(F)F)cc1)c1ccc(F)cc1 | · | · | · | -3 | ·
Cc1cc(Nc2ccc(OC(F)F)cc2)cc(=O)n1-c1ccc(OC(F)F)cc1 | · | · | · | 1 | ·
COc1cc2c(cc1OC)-c1cc(NC3CCCCCCC3)nc(=O)n1CC2 | 5 | 6 | 52* | 4 | 17
CNC(C#Cc1ccccc1)c1ccccc1C(F)(F)F (stereo not drawn) | · | · | · | 2 | ·
Cc1cc(C(=O)OCC(=O)c2ccc(Br)s2)no1 | 3 | 8 | 2 | · | 5
O=C(CSc1nnc(-c2cccnc2)n1Cc1ccco1)Nc1ccc(F)cc1Cl | · | · | · | -2 | ·
CC1(CCC(=O)N2CCCC(Nc3ccc(F)cc3)C2)CC1 (stereo not drawn) | 29* | 8 | 2 | 7 | -4
S=C(c1ccccc1)N(c1ccccc1)c1ccccc1 | 38* | 4 | 1 | -3 | 9
COC(=O)[C@]12C[C@H](CC(=O)N3CCCCC3)C(=O)N(CCc3ccc(OC)c(OC)c3)C1=C[C@H](COCc1ccccc1)O[C@@H]2C | · | · | · | -8 | ·
CC(CN1CCC(O)CC1)c1ccccc1 (stereo not drawn) | 6 | 5 | -3 | -17 | -15
COC1=C/C(=C/c2c(N)n3cc(C)sc3nc2=O)C=CC1=O | -1 | 9 | -3 | 9 | 11
